An excerpt weighted towards active compounds, which were near 4.2% of everything screened.
SENP1 inh – inhibitors of human SENP1 SUMO protease catalytic domain. 0.21% of 360,000 active. recombinant SENP1 catalytic domain, CyPet-SUMO1-YPet FRET cleavage. Q9P0U3. inhibition, % at 10 µM. AID 624204;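 active = inhibition at least 30% at 10 µM, raw YFP signal under a set limit, fluorescence ratio 0.5 to 1.5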;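 note: 0% = enzyme with DMSO and 100% = no enzyme wells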
Target sequence (Q9P0U3 419-644 limits assumed): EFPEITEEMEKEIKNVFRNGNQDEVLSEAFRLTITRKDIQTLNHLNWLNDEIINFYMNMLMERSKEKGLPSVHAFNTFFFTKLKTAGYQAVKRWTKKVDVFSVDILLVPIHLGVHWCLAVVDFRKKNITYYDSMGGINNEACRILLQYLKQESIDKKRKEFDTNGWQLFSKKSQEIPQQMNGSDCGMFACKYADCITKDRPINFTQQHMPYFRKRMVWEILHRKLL
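Test system: recombinant human SENP1 catalytic domain, His6-tagged / Medium: pH 8 Tris buffer with EDTA, NaCl, BME, BSA, NP40, catalase / Also added: SUMO1 FRET substrate flanked by Cypet and Ypet, 25 nM / Times: 50 min reaction at room temperature / Signal: FRET, CFP and YFP emission / Control set: no-enzyme low control and enzyme-plus-DMSO high control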
CTSL1 counter – cathepsin L1 inhibition, PFM18AAP counter-screen. AID 1906. recombinant F. hepatica cathepsin L1, Z-Leu-Arg-MCA fluorescence. 0.49% of 300,000 active. inhibition, % at 5.96 µM;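 active = inhibition above the mean of all tested compounds plus 3 SD, set per screening campaign, cut at about 17% in these data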;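 note: 0% = plate median of test compound wells and 100% = 1 µM Z-Phe-Ala-diazomethylketone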
PfM18AAP inh – blocks P. falciparum M18 aspartyl aminopeptidase; recombinant PfM18AAP, H-Glu-NHMec fluorogenic cleavage; inhibition, % at 7.35 µM; 1.2% of 290,000 active; AID 1822;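 active = inhibition above the campaign mean inhibition over all tested compounds plus 3 SD, cut at about 28% in these data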;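 note: 0% = plate median of test compound wells and 100% = 2 mM ZnCl2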
HDAC3 inh – blocks human histone deacetylase 3; recombinant HDAC3, fluorogenic peptide/trypsin coupled, fluorescence; inhibition, % at 8.3 µM; 0.15% of 320,000 active; AID 2718; in the data active = inhibition above about 26%, passing the limit was not always enough; inconclusive = no clear call, values can overlap the other calls
Target sequence (O15379 whole entry, looked up): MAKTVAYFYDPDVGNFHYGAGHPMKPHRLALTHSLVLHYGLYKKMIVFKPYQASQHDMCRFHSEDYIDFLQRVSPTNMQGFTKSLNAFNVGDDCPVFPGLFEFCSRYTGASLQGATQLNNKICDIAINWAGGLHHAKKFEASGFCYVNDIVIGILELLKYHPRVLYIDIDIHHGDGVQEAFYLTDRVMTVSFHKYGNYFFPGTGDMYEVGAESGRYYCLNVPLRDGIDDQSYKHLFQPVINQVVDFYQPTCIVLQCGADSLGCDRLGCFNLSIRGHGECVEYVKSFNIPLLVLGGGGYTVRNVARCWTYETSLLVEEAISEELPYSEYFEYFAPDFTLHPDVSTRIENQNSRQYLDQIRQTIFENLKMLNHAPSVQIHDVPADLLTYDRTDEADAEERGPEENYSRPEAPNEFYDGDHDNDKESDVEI
GAA850 FXN act – activators of GAA850 frataxin (FXN) promoter; HEK293 lucGAA850 FXN promoter luciferase reporter, 24 h; percent of 10 µM SAHA response; activation, % at 6 µM; 0.56% of 360,000 active; AID 540364;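 active = activation above the average of all compounds screened plus 3 SD, cutoff fixed separately per campaign, cut at about 7.5% in these data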;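 note: 0% = DMSO wells and 100% = 10 µM SAHA wells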
AHR act – activates the human aryl hydrocarbon receptor. activation, % at 5 µM. AHR-responsive luciferase reporter cells, luminescence. P35869. 2.5% of 320,000 active; in the data active = activation above about 47%;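 note: 0% = vehicle wells and 100% = reference agonist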
AHR act cf – confirmation of human aryl hydrocarbon receptor activators. AID 2845. 87% of 2,300 active. activation, % at 9 µM. human cells, AHR-responsive luciferase reporter, luminescence. shares compounds with AHR act; in the data active = activation above about 49%;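 note: HepG2 hepatoma cells carrying a DRE-driven firefly luciferase reporter; 0% = vehicle wells and 100% = reference agonist wells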
PXR act counter – counter-screen for AHR activators: human PXR activators. cell-based PXR reporter, luciferase luminescence. AID 434939. 88% of 2,300 active. activation, % at 11.6 µM. shares compounds with AHR act; in the data active = activation above about 11%;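 note: human hepatoma DPX-2 cells expressing full-length human PXR; 0% = DMSO and 100% = reference agonist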
Numbers without * were called inactive; ? = inconclusive; . = not tested or not shown.

SMILES	SENP1 inh	CTSL1 counter	PfM18AAP inh	HDAC3 inh	GAA850 FXN act	AHR act	AHR act cf	PXR act counter
Cc1ccc(CSc2nc3ccccc3cc2C=O)cc1	-1.9	1.1	-1.7	8.4	5.7	81.6*	72.0*	15.0*
Cc1ccc2nsnc2c1NC(=S)NC(=O)c1ccco1	-0.1	-6.0	11.0	2.3	4.8	97.1*	111.0*	15.4*
O=C(Nc1ccc2nc(-c3ccco3)c(-c3ccco3)nc2c1)NC1CC1	-20.5	.	29.3*	.	1.0	.	.	.
O=C(NCC(=O)N1CCCCC1)c1ccc2ccccc2c1	-1.4	0.4	-12.0	2.1	4.6	12.1	.	.
Cc1ccc(Oc2ccc(-c3nnc(-c4ccccc4)o3)cc2[N+](=O)[O-])cc1C	.	.	-0.2	.	.	.	.	.
N#CCCN(C(=O)COC(=O)c1cc(S(=O)(=O)N2CCOCC2)ccc1Cl)c1ccc(F)cc1	2.4	-1.5	.	6.4	0.1	0.7	.	.
COc1ccc(Br)cc1C1CC(=O)N2CN(C)CSC2=C1C#N (centres undefined)	-19.5	4.0	26.0	1.7	-1.3	0.5	.	.
CC(=O)c1ccc([N+](=O)[O-])c(CS(=O)(=O)c2ccc(Cl)cc2)c1	0.8	-1.6	-9.3	-1.4	2.3	1.6	.	.
C=CCNc1ncnc2c1[nH]c1ccc(Cl)cc12	-10.6	-0.6	4.4	-9.5	4.4	109.8*	112.5*	44.4*
CCOCC(=O)Nc1c(C(=O)Nc2ccc3c(c2)OCO3)oc2ccccc12	3.0	-0.6	-1.1	4.3	3.7	102.4*	105.6*	51.1*
Cc1ncc(CO)c(/C=N/NC(=S)Nc2ccc(F)cc2)c1O	-28.3	5.1	23.6	-1.9	-0.5	17.9	.	.
O=C(NCCN1C(=O)C2C3C=CC(C3)C2C1=O)NCc1ccccc1 (centres undefined)	-3.1	-4.4	-4.3	-2.3	-0.1	0.5	.	.
Cc1ccc(S(=O)(=O)N2C[C@H]3[C@H]4C(=O)N(c5ccccc5)C(=O)[C@H]4C[C@H](OC(=O)NCc4ccccc4F)[C@@]3(O)C2)cc1	-0.3	.	.	.	-0.3	.	.	.
CCNC(=S)Nc1cccc([N+](=O)[O-])c1	.	-1.6	-0.8	-1.3	.	2.9	.	.
C=CCNc1nc(-c2sc(NC(C)=O)nc2C)cs1	-1.8	-3.5	14.4	-1.0	-0.8	7.2	.	.
COc1cc(C(=O)O)ccc1OC(C)=O	0.4	0.1	-3.7	-6.5	-0.9	-0.7	.	.
CCOc1ccc(OCC)c(NC(=O)c2[nH]c(C)c(C(C)=O)c2C)c1	-0.9	2.2	4.3	3.8	2.2	79.7*	94.6*	18.8*
Cc1cccc(C)c1NC(=O)CN(Cc1ccccc1)Cc1ccccc1	-0.3	.	.	.	.	.	.	.
COC(=O)/C(=C\c1cc(OC)c(OC)c(OC)c1)c1nc2ccccc2[nH]1	-94.1	-2.4	-4.8	5.1	0.5	2.4	.	.
COc1ccccc1NC(=O)N1CCC(c2nc3cc(C)c(C)cc3[nH]2)CC1	1.7	-5.8	-2.1	-1.8	1.9	133.2*	33.5	56.2*
COc1ccc(OC)c(NC2=NC3(CCCC3)N=C(N)N2)c1	0.6	-2.2	3.0	-0.6	-2.8	83.6*	61.2*	10.9*
O=S(=O)(Nc1cc(Sc2cccc3cccnc23)c(O)c2ccccc12)c1ccc(F)cc1	.	-1.2	2.4	10.3	.	85.0*	24.9	132.1*
COc1cc(NC(=O)C/C(C)=N/NC(=O)C(=O)NC2CCCCC2)c(OC)cc1Cl	1.0	0.0	-1.5	-6.2	1.7	96.6*	11.1	9.7
O=CN1N=C(c2ccccc2)CC1c1ccc(Cl)cc1 (centres undefined)	-0.1	1.5	1.0	1.5	-1.8	7.7	.	.
c1ccc(C2=Nc3c(ccc4ccccc34)C(c3ccncc3)=NN2)cc1	2.2	-1.2	-9.6	-1.5	-0.9	80.2*	109.9*	46.1*
SMILES	SENP1 inh	CTSL1 counter	PfM18AAP inh	HDAC3 inh	GAA850 FXN act	AHR act	AHR act cf	PXR act counter
CCCn1c(SCC#N)nc2c(c1=O)C1(CCCC1)Cc1ccccc1-2	-2.9	6.2	-0.3	-3.2	2.3	0.7	.	.
CN(CC(=O)Nc1c(Cl)cccc1Cl)C(=O)c1cc2ccccc2cc1O	-0.1	4.2	.	.	1.2	7.0	.	.
NC(=O)c1c(NC(=O)c2ccncc2)sc2c1CCCCCC2	-0.5	7.4	3.0	2.8	1.9	14.4	.	.
COc1ccc(N2CCN(c3cc(C)c4ccc(O)cc4n3)CC2)cc1	-34.9	4.3	-2.5	1.3	-1.1	131.7*	71.2*	.
O=C(/C=C/c1ccccn1)c1cc(Cl)cc(Cl)c1O	-77.6	-0.2	6.9	.	-3.0	82.7*	112.8*	219.4*
CNC(=O)c1cccnc1Nc1cccc(C(F)(F)F)c1	0.5	0.7	0.3	4.1	6.8	119.7*	104.6*	14.9*
O=C1NC(=O)C2(CCC(C3CCCCC3)CC2)N1 (centres undefined)	2.5	.	.	.	-0.1	.	.	.
CCCCn1c(N)c(N(CC(C)C)C(=O)CSc2nn(-c3ccc(F)cc3)c(=S)s2)c(=O)[nH]c1=O	-11.7	.	.	.	-1.7	.	.	.
O=C(NC1CCCCC1)N1CCN(C2CCCCC2)CC1	0.2	0.8	1.5	1.2	2.1	-0.1	.	.
Cc1c(C(=O)N/N=C/c2ccc(-c3ccccc3[N+](=O)[O-])o2)sc(N)c1C#N	-17.3	2.4	19.6	-4.1	0.6	133.4*	162.8*	50.4*
COc1ccccc1CN1CCc2c([nH]c3ccccc23)C1	-7.0	0.6	10.2	-7.1	0.1	98.7*	89.7*	27.1*
O=C(Nc1ccccc1)N1CCc2ccccc2C1	-5.0	-4.4	-11.6	1.3	4.4	103.0*	132.4*	16.4*
Cc1cn([C@H]2C[C@H](O)[C@@H](/C=C/C(=O)NCCC(C)C)O2)c(=O)[nH]c1=O	0.7	.	.	.	.	.	.	.
CCNC(=S)Nc1ccc(Cl)c([N+](=O)[O-])c1	0.9	-4.5	-5.9	8.0	2.1	99.0*	50.2*	17.6*
Brc1cccc(-c2n[nH]c(-c3ccccc3)n2)c1	1.0	3.0	-2.5	5.0	2.9	117.5*	127.9*	14.6*
NC(=O)c1oc2ccccc2c1NC(=O)c1ccc(F)cc1	-0.4	-1.2	-6.8	1.2	0.8	105.7*	77.2*	.
CC(NC(=O)C12CC3CC(CC(C3)C1)C2)C(=O)N/N=C/C1=C(N2CCOCC2)C(=C\c2cccc([N+](=O)[O-])c2)/CC1 (centres undefined)	2.7	9.2	-2.8	-0.3	3.0	0.4	.	.
CC1CCc2sc(C(=O)N=Nc3c(O)[nH]c4ccccc34)cc2C1 (centres undefined)	.	-2.8	-10.5	0.3	.	83.9*	102.9*	8.2
COc1ccccc1C(=O)Nc1ccncc1	0.8	-1.3	-6.6	4.1	-0.3	-0.8	.	.
Cc1nc2ccc(NC(=O)N3CCCCC3)cc2s1	-34.0	-2.1	0.6	-1.9	2.6	5.6	.	.
CC1(Br)C(Sc2ccccc2[N+](=O)[O-])=Nc2ccccc21 (centres undefined)	0.5	.	.	.	.	.	.	.

Source: PubChem
